Reference: the RNAGym collection of RNA variant scans (doi:10.1126/science.aae0568)
Variants at the floor of the assay were thinned out.

B1: tRNA (parent)
chain: GUUCCGUUGGCGUAAUGGUAACGCGUCUCCCUCCUAAGGAGAAGACUGCGGGUUCGAGUCCCGUACGGAACG

Variants of: B1
Experiment: yeast fitness relative to wild type (ratio to wild type); higher = fitter; tRNA-Arg(CCU), competitive growth, 37 C, YPD
Outline: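 Variants of the tRNA-Arg(CCU) gene were chemically synthesised with a 3% per-site mutation rate across 69 sites and placed at the native genomic locus in Saccharomyces cerevisiae. Six parallel replicates of the pooled strains were competed in YPD at 37°C for 24 hours, and gene amplicons from the start and end populations were read by 100-nucleotide paired-end sequencing. Darwinian fitness relative to wild type was derived from changes in genotype frequencies. Genotypes required ≥ 100 starting reads, and estimates < 0.5 were set to 0.5.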

Variant | yeast fitness
G6C A14C | 0.596
G6C A14U | 0.607
G6C A14G | 1
G6C A21C C22G | ≤ 0.5
G6C G10C C29U C30G A45U | ≤ 0.5
G6C G17A A37G C60G A70U | ≤ 0.5
G6C C22A C46A C61G A69G | ≤ 0.5
G6C C27U G51U G67A | ≤ 0.5
G6A U16C | 0.974
G6A U16A | 0.769
G6A U47A U64A | ≤ 0.5
G6C A15G G51A | ≤ 0.5
G6C C33G A36U G38C A65G | ≤ 0.5
G6C C24A | 0.525
G6C C24G | 0.686
G6A U13A U16A C24G C33G C62G | ≤ 0.5
G6C C29G G39C | 0.931
G6C A20U C30G C61A | ≤ 0.5
G6A U13G C62G | ≤ 0.5
G6C A65G | 0.94
G6C C11U A65U | 0.578
G6C A15C | 0.689
G6C G9A G48C G51C U53A C66A | ≤ 0.5
G6C A15U G23A C29U A43G | ≤ 0.5

Variant | yeast fitness
G6C A15C A21C C34U A37U A69U | ≤ 0.5
G6C C22U | 0.706
G6A U13G U28G | 0.511
G6C G12A U35A | 0.55
G6C G17A U19G A69U | ≤ 0.5
G6C C22A C31G A70C | ≤ 0.5
G6C A15C A21C C34U A37U G56C U59G | ≤ 0.5
G6C C11G A15U C31G C61G A69G | 0.657
G6C C33G A40U C46U C49G A65G | 0.624
G6C G12A G51A | 0.538
G6C C66A A70U | 0.538
G6A U8C G23A A57C | ≤ 0.5
G6C G10A U16G C24U G50C | 0.609
G6C G10A U16G C31A | ≤ 0.5
G6C A45C C55U A69C | ≤ 0.5
G6C G9A A21U U28G C34U | ≤ 0.5
G6A U13C C31U U32C G67C | ≤ 0.5
G6C C55U | 0.873
G6C A14G A20C C66U | ≤ 0.5
G6A U13A A37C | ≤ 0.5
G6C C49U U53A C66U A70U | ≤ 0.5
G6A U13G U35C A57C | ≤ 0.5
G6A U13A A14G U32C A42U | ≤ 0.5
G6A U13G G48A G50A U54A | ≤ 0.5

Variant | yeast fitness
G6A U8C U13G C27U C61G | 0.567
G6C C33G A36C C49A | ≤ 0.5
G6A U8C U54C | 0.552
G6C C11G G48C A57G U59A C60A | ≤ 0.5
G6C C33A A40G A57U | ≤ 0.5
G6A U19A A20G G23A | ≤ 0.5
G6C C30G A36C G58A | ≤ 0.5
G6C C29U C34U | 0.561
G6C C11G A15C G25C C27G C30G G38C | 0.61
G6C G17A C24A U32C A45C C60A A69U | ≤ 0.5
G6C G17C C27U A40U C60U | ≤ 0.5
G6A U8C C62U G67A | ≤ 0.5
G6C C30U C61G | ≤ 0.5
G6C A43U C61G C62A | 0.618
G6C C55G G68A | ≤ 0.5
G6C C33U A43G G58A C60U | 0.554
G6C C24A G58C A65C | ≤ 0.5
G6C C29G | 0.723
G6C C31U | 0.93
G6C C31A | 0.808
G6C C11G A14U C22U G44A C55A | ≤ 0.5
G6C G9A | 1.03
G6C A20G A42U | 0.63
G6C A42C A65G C66G | 0.532

Variant | yeast fitness
G6C C31A G38A A65G | ≤ 0.5
G6C C62A G67C | ≤ 0.5
G6A U13G A36U C46G C62A | ≤ 0.5
G6C A14G U16C A42U G52U | ≤ 0.5
G6C C11G C61U | ≤ 0.5
G6A U13C C22G C55G | ≤ 0.5
G6A U13C C27G A37U C60A | ≤ 0.5
G6C G17A A36G C60U G63C | ≤ 0.5
G6C G17A A36C C62G | 0.536
G6C A21U U26C | ≤ 0.5
G6C A43G | 0.851
G6A U8G A36G | ≤ 0.5
G6A U35G C55A | 0.643
G6C C27A A42C G52A G56A G63C | ≤ 0.5
G6A U8C C34G | ≤ 0.5
G6C A37U | 0.677
G6C A37G | 0.728
G6A U13A A14G A42U | ≤ 0.5
G6C A14G U28A C46G U54C G68U | ≤ 0.5
G6C A14C U54C A65U | 0.637
G6C C22G U64A | ≤ 0.5
G6C C11U A45U | 0.559
G6C C11G A15C G25C C27G C30G G38C C61G U64G | ≤ 0.5
G6C A45C G50A | 0.629

Variant | yeast fitness
G6C A14U G18C C49U | ≤ 0.5
G6C A14C C29U C34G C46U A57G C66A G68C | ≤ 0.5
G6C C22A G41A G44A C46A G52A C66U | ≤ 0.5
G6C C11G A15G C66A | ≤ 0.5
G6C C33A G56A U59A | ≤ 0.5
G6C C11A G48C | 0.627
G6C G17A C30U A42C A43G | ≤ 0.5
G6C G9A A21U U28C U35G A36C A65G C66A | ≤ 0.5
G6C C24U U47C A57U | ≤ 0.5
G6A U19G A43U A65G G68A | ≤ 0.5
G6C C11G A15C G25C C27G C30G G38C A40G | ≤ 0.5
G6A U32C C46G | 0.694
G6C G10A A14C U16A C27U C33U | ≤ 0.5
G6C C11G C22U | 0.606
G6A U8C G12C C29G C30U A45U C62U A69U | 0.823
G6C G17A A36U C46A U53C C66A | ≤ 0.5
G6C A15C A21C C34U A37U C55A U59C C61A C62U | 0.537
G6C A20G A45U | 0.507
G6C A45U | 0.823
G6C A14G A20C U64A G67A | 0.562
G6C A45C G58A | 0.587
G6A U26A A37C A57U | ≤ 0.5
G6C A45U G50A | 0.658
G6A U32C | 0.839

Variant | yeast fitness
G6C A57U C62U | ≤ 0.5
G6C C31A C33U C62U | ≤ 0.5
G6C A14G A20C U54A A57C | ≤ 0.5
G6C A37U U53C A69U | ≤ 0.5
G6A U16C C34G G51A | ≤ 0.5
G6A U35A | 0.775
G6A U64C | 0.874
G6C C22U A65G C66G G68C | ≤ 0.5
G6C A36U A43G G48A C49U U53C | ≤ 0.5
G6C C30A A42C | 0.546
G6C G12A C31A A43G | ≤ 0.5
G6C A14G C49G G50A G58A | ≤ 0.5
G6C A40U | 0.803
G6C A15G C22A C29G A37C | ≤ 0.5
G6C A15G U54G C55U | ≤ 0.5
G6C G10C A40G A42U | ≤ 0.5
G6C A42G | 0.815
G6C C33G C34U C49U U64A | ≤ 0.5
G6A U53A G67U G68A | ≤ 0.5
G6A U59C C62U | 0.543
G6C C24U G38C A40G A65G | ≤ 0.5
G6A U53A | 0.663
G6A U53C | 0.82
G6C G12A A37C G51A U53C C62A | ≤ 0.5

Variant | yeast fitness
G6C C11A | 0.659
G6C C11U | 0.872
G6C C46G C62U G63A C66U | ≤ 0.5
G6C A42C C62G | ≤ 0.5
G6C C11A C22U U47C C66A | ≤ 0.5
G6C G10C C11U G23A C24G C46G | ≤ 0.5
G6C C31G C33G U47C G51A | ≤ 0.5
G6C C33G A36C | ≤ 0.5
G6C A14C C27U | 0.539
G6C A20U C30G A65G A70U | 0.53
G6C C11G C29U G50A C55U | ≤ 0.5
G6C C27U G56A C61U | ≤ 0.5
G6C A20U C22U C24U | ≤ 0.5
G6C G10C | 0.649
G6C C31U A36G G52C G68A | ≤ 0.5
G6C C24A A70C | ≤ 0.5
G6C G12A A21G C66U | ≤ 0.5
G6C A14U A36G A42G G52A G58A | ≤ 0.5
G6C C11G G41A A42C G50C A70G | ≤ 0.5
G6C A57G | 0.968
G6A U28A G68A | 0.533
G6C A14G C27A A42C G52A G56A G63C | ≤ 0.5
G6A U32G U35G | ≤ 0.5
